Measured values gathered from unrelated publications.
Each line is one published result; the experiments were not run side by side.
Target: Muscarinic acetylcholine receptor M3 (CHRM3, Homo sapiens, UniProt P20309)
Concentration: 10 µM

SMILES | observed | method | inhibition [%]
O=C1N=C(N2CCCCN2)S/C1=C\c1ccc(F)cc1O | ligand displacement | radioligand | < 10
N#Cc1cc(Cn2c(N3CCCC3)nc3ccccc32)ccc1F | ligand displacement | – | -31.1
CCN(Cc1ccccc1C(F)(F)F)C(=O)C1CCN(S(=O)(=O)c2ccc3[nH]ncc3c2)CC1 | ligand displacement | radioligand | 14
O=C(Nc1ccc(S(=O)(=O)N2CCC(Cl)CC2)cc1)c1ccc([N+](=O)[O-])o1 | ligand displacement | radioligand | 13
CCN(CC)c1ccc(C2Nc3ccc(C(=O)c4ccccc4)cc3NC3=C2C(=O)CC(C)(C)C3)cc1 (stereo not drawn) | ligand displacement | radioligand | 43
Oc1cccc(Nc2nc(-c3ccc(F)cc3F)cs2)c1 | cell-free assay | – | -16.6
CCCNc1nc2ccccc2n1Cc1ccc(Cl)cc1 | ligand displacement | – | -39.7
O=C(c1ccc(F)cc1)N(Cc1ccccc1)C1CCCCC1 | cell-free assay | – | 17
Ic1cccc2cnccc12 | ligand displacement | radioligand | 5
